Source: PubChem
ATG4B inh = ATG4B protease inhibitors, primary screen, biochemical, fluorescence, uHTS. Cysteine protease ATG4B (Homo sapiens), Q9Y4P1. ATG4B cleavage of LC3-PLA2, NBD-HPC fluorescence, 1 h. inhibition, % at 8.33 µM. 0.51% of 340,000 active. AID 504462, 2011; in the data active means inhibition above about 40%
ABCB6 inh 2 = ABCB6 transporter inhibitors, primary screen, K562-ABCB6 cells, flow cytometry, MLPCN library; ATP-binding cassette sub-family B member 6 (Homo sapiens), Q9NP58; K562-ABCB6 porphyrin accumulation, 1 h; stronger effect = lower value; fluorescence ratio to DMSO, % at 10 µM; 0.19% of 360,000 active;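 active means fluorescence ratio to DMSO below 75%, the collection mean minus 3 SD; inconclusive means too few cells collected in the well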;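 further: signal is porphyrin accumulated inside mitochondria; 100% equals median channel fluorescence of DMSO control wells; lower ratio means ABCB6 inhibition with less porphyrin fluorescence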
Myeloid diff MLP = induction of myeloid progenitor differentiation, primary screen, cell-based, flow cytometry, MLPCN library. ER-HoxA9 myeloid progenitors, lysozyme-GFP differentiation. AID 624256, 2012. 1% of 360,000 active. calls only at 10 µM;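 active means normalized GFP-positive differentiation at or above the plate's own cutoff, the solvent-only control mean plus 3 SD; inconclusive means no clear call, values can overlap the other calls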;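 further: cells exposed to compound for four days before flow analysis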
CendR NRP1 mod = modulators of CendR peptide binding to NRP-1, primary screen, biochemical, fluorescence polarization, uHTS; Neuropilin-1 (Homo sapiens), O14786; FAM-RPARPAR peptide binding to NRP-1; inhibition, % at 25 µM; 0.85% of 360,000 active;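 active means inhibition or corrected inhibition above about 18%, plus a signal ratio from 0.5 to 1.5, limit read from the data, passing the limit was not always enough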
Target sequence (O14786 whole entry, looked up): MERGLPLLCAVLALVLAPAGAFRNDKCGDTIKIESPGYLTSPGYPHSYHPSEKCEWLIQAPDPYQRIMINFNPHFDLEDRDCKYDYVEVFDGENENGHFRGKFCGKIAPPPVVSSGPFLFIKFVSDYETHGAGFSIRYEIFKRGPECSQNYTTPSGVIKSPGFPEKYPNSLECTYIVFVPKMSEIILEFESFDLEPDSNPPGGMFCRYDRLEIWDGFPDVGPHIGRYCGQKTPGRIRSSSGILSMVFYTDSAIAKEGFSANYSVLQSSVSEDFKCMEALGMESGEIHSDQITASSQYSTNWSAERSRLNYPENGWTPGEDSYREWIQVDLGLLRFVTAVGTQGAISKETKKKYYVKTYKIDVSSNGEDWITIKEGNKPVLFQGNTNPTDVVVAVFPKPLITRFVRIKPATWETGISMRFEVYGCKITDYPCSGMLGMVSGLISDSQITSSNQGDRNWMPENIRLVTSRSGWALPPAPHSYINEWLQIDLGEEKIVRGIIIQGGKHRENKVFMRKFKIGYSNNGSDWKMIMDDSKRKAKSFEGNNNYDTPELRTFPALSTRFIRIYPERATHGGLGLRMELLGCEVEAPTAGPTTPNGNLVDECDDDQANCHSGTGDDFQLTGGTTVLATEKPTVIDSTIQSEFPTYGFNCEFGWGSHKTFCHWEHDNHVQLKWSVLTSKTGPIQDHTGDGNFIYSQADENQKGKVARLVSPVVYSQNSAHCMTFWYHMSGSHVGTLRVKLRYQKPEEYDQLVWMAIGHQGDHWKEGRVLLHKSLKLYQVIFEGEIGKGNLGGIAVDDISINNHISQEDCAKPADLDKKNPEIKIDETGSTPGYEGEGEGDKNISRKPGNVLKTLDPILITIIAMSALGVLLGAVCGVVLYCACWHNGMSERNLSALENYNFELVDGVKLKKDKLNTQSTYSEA
Granule exo inh = LAMP-1 surface exposure blockers, TALL-104 cells – cell-based, flow cytometry, MLPCN library, primary screen; TALL-104 LAMP-1 surface exposure; cells stimulated with thapsigargin and PMA; inhibition, % at 10 µM; 0.66% of 360,000 active;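 active means inhibition above about 55%, limit read from the data; inconclusive means no clear call, values can overlap the other calls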
Arrestin-AP2 inh = inhibitors of beta-arrestin/AP2 binding, primary screen, biochemical, GPCR trafficking, flow cytometry; beta-arrestin 1 C-terminal peptide binding to AP2 beta2-adaptin appendage (human); FITC-arrestin peptide / GST-AP2 beads; AP2 beta2 appendage carries R879A mutation; inhibition, % at 10 µM; 0.31% of 340,000 active;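 active means inhibition above a set limit, near 3 SD of compounds lacking own fluorescence, cut at about 54% in these data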;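 further: plate controls were DMSO wells for no effect and 5 µM unlabelled arrestin peptide for full effect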
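Material – GST-tagged AP2 beta2-adaptin appendage (R879A) on 4 µm glutathione beads · Probe or stimulus – fluorescein-tagged arrestin peptide at 50 nM final · Timing – 12 min plus 1 h, RT · Detection – bead flow cytometry, FITC channel · Read-out basis – inhibition as reduced fluorescein signal on beads, percent · Medium – PBS plus Tween 20 (0.05%) and BSA (0.1%)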
Active calls of the source: *; i = inactive; ? = inconclusive; / = no result given; + = active, no number. This is a sample that favours compounds with a hit; in the whole collection about 3.3% have one here.

SMILES	ATG4B inh	ABCB6 inh 2	Myeloid diff MLP	CendR NRP1 mod	Granule exo inh	Arrestin-AP2 inh
CC(C)C1C(c2ccccc2)NC(c2ccccc2)CC1(O)c1ccc(F)cc1 (stereo unspecified)	-9	99	i	-4	30	-14
C[C@H](CO)N1C[C@H](C)[C@@H](CN(C)S(C)(=O)=O)Oc2ccc(NC(=O)NC3CCCCC3)cc2C1=O	-3	96	i	31*	-3	5
N#Cc1ccccc1NC(=O)COC(=O)CCc1ccccc1	-5	100	/	17*	-9	-25
CCOc1ccc(NC(=O)NNC(=O)c2ccc3ccccc3c2O)cc1	-7	97	i	26*	23	-5
CCN1C(=O)[C@@H]2Cc3c([nH]c4ccccc34)C(c3ccc(OC)cc3)N2C1=S (stereo partly specified)	-2	101	+	-88	52	7
O=C(CSc1nc2c(c(=O)n1-c1ccc(Br)cc1)SCC2)NCc1ccco1	14	93	i	-16	-8	0
Cc1ccc(NCc2nnc(SCC(=O)NNC(=O)Cc3ccccc3)n2C)cc1	-10	115	+	1	-4	-5
COc1cc(OC)cc(C(=O)NCC(=O)OCC(=O)NC2CCCc3ccccc32)c1 (stereo unspecified)	2	101	i	10	1	15
CC(C)N=C(NC#N)SCc1ccccc1	3	104	i	8	-4	3
CCn1c(CC(=O)Nc2ccc(C)cc2)nnc1SCC(=O)N1CCOCC1	-8	100	i	17	-4	-1
Oc1ccc(/C=N/Nc2cc(N3CCOCC3)nc(N3CCOCC3)n2)cc1O	-8	96	i	26*	9	-6
CC(=O)c1c(C)n([O-])c2cc(F)c(F)cc2[n+]1=O	6	104	+	-4	-1	-18
CCc1nnc(NC(=O)CCC(=O)NCc2ccc(C)cc2)s1	-1	98	i	-11	-2	1
Cc1cc(C)nc(NC(=O)/C=C/c2ccccc2Cl)c1	21	102	i	-2	-3	2
COc1ccc(C2C3=C(CC(C)(C)CC3=O)Nc3c2c(=O)[nH]c2nc(C)nn32)cc1 (stereo unspecified)	2	102	+	-10	-5	1
Cc1cccc(CN(C)C[C@@H]2OCc3cnnn3CCCC(=O)N([C@@H](C)CO)C[C@H]2C)c1	/	98	i	1	-5	/
Cc1cc(SCC(=O)Nc2cccc(S(=O)(=O)NC3=NCCCCC3)c2)c(C)cc1Br	12	100	+	10	-2	-5
CN(Cc1ccc(F)cc1)C(=O)c1cccc(OC2CCN(C3CCCC3)CC2)c1	-17	97	i	26*	-3	-12
CNC(=O)C1C(=S)NC(N)=C(C#N)C1c1ccccc1 (stereo unspecified)	9	97	i	-2	69*	3
CC(=O)C(Cc1ccc(Cl)nc1)(Cc1ccc(Cl)nc1)C(C)=O	-26	95	+	6	-2	5
COCCN(C(=O)COC(=O)c1cnc(C)cn1)c1c(N)n(Cc2ccccc2)c(=O)[nH]c1=O	-3	107	i	-7	-1	5
CCCCN(C)CC(O)Cn1cc(/C=C/C(=O)c2ccc(C)cc2)c2ccccc21 (stereo unspecified)	-5	94	?	-19	70*	3
CNc1ccccc1C(C)(C)c1cc(-c2cccc([N+](=O)[O-])c2)no1	-8	134	i	-11	-5	11
Nc1ccccc1Nc1cc(-c2ccccc2)[nH]n1	-11	123	+	-16	2	14
CN(C)c1ccc(/C=C/c2ccncc2)cc1	8	161	+	-22	0	1
SMILES	ATG4B inh	ABCB6 inh 2	Myeloid diff MLP	CendR NRP1 mod	Granule exo inh	Arrestin-AP2 inh
Cc1cc(C)c(C)c(N=Nc2nc3ccccc3n2C)c1C	7	95	i	15	4	11
Cc1cccc(COc2ccc(S(=O)(=O)N3CCOCC3)cc2[N+](=O)[O-])c1	-18	96	i	20*	29	-15
Cc1c(Cl)c(C(F)(F)F)nn1CC(=O)NN	-3	95	i	-4	-1	0
CC1CCCCN1C(=O)Cn1cnc2c1c(=O)n(C)c(=O)n2C (stereo unspecified)	-9	104	i	4	-4	-7
Cc1ccccc1NC(=O)Cc1nc(COC(=O)CCOc2ccccc2)cs1	0	95	i	7	-2	-2
CCCCn1c(O)c(N=Nc2ccccc2O)c2ccccc21	12	294	i	-173	6	5
CCOC(=O)C(C)Sc1nc(=O)n2ccccc2n1 (stereo unspecified)	-3	105	i	19*	-2	-27
N#CC1=C(N)Oc2cc(N)ccc2C1c1ccc(F)cc1F (stereo unspecified)	-1	111	+	44	-8	17
COc1cccc(C(=O)NNC(=O)Cc2ccc([N+](=O)[O-])cc2)c1	3	94	i	13	-3	4
COC(=O)c1ccccc1-c1c2ccc(=N)cc-2oc2cc(N)ccc12	/	/	+	145	1	i
S=c1nc(-c2ccccc2)[nH]c2ccc(Br)cc12	3	95	i	-14	-3	6
O=c1[nH]c2ccc(S(=O)(=O)N3CCN(c4ccc(F)cc4)CC3)cc2o1	-3	97	i	11	10	5
O=C(NCc1ccccc1)C(c1ccc(-c2ccccc2)cc1)N1CCN(CCN2CCOCC2)CC1 (stereo unspecified)	/	/	i	3	1	/
COc1ccc(CC(=O)OCC(=O)Nc2cccnc2Cl)cc1OC	10	97	i	3	2	-7
CCOC(=O)c1nnc(-c2ccc(C)cc2)nc1Oc1ccc(Cl)cc1Cl	-5	96	i	-7	4	12
